Results on 17 molecules are retold here after ChEMBL document CHEMBL5120949, “Optimization of Covalent MKK7 Inhibitors via Crude Nanomole-Scale Libraries” (J Med Chem, 2022).

In brackets after ≈: the same amount, converted by molar mass.

In data set [1] the target is T1, Dual specificity mitogen-activated protein kinase kinase 7 (Homo sapiens) (UniProt O14733).
T1 sequence (whole entry): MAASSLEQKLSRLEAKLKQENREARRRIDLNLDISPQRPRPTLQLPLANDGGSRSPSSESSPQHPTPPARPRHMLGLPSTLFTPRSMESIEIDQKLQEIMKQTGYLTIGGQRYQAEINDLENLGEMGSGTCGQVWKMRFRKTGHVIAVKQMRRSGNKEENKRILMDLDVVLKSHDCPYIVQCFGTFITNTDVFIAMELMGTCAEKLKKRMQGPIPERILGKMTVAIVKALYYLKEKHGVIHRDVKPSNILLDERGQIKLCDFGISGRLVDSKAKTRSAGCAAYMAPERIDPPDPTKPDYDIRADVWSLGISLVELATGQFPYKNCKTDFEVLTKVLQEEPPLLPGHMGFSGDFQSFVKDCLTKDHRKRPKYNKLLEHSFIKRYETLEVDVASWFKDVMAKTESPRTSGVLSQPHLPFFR
Nature of the data set: Inhibition of N-terminal 6XHis-tagged recombinant MKK7 (117 to 423 residues) in human U2OS cells assessed as reduction in JNK phosphorylation level at 13.8 uM incubated for 2 hrs by ICW detection method relative to control. The class given is cell-based. In outline:
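U2OS cells plated on fibronectin-coated 384-well plates, 24 h. Crude CuAAC reaction mixtures diluted in PBS and given to cells at 13.89 μM final for 2 h. 0.2 M sorbitol added 40 min before fixation. Cells fixed, permeabilized and immunostained for phospho-JNK T183/Y185. The 800 nm signal was normalized to CellTag700 and compared with control wells.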

In data set [2] the target is T1, Dual specificity mitogen-activated protein kinase kinase 7 (Homo sapiens). Nature of the data set: Binding affinity to N-terminal 6XHis-tagged recombinant MKK7 (117 to 423 residues) (unknown origin) assessed as protein labelling at 2 uM measured for 10 mins by LC/MS analysis relative to control.
The nature of data set [3]: Metabolic stability in human liver microsomes assessed as intrinsic clearance measured after 60 mins. A general note: Liver microsomes are a subcellular fraction often used to study metabolism.
Data set [4] in a line: Apparent permeability across apical to basolateral side in human Caco2 cells. Conditions: Caco-2.
A short description of data set [5]: Kinetic solubility of compound.
Data set [6] in a line: Stability of the compound in human plasma assessed as parent compound remaining. Format: ADME, cell-free.
Data set [7] addresses T2, Dual specificity mitogen-activated protein kinase kinase 7 (Homo sapiens, UniProt O14733).
T2 sequence (O14733 whole entry): T1 sequence (whole entry)
Briefly: Inhibition of N-terminal 6XHis-tagged recombinant MKK7 (117 to 423 residues) in human U2OS assessed as reduction in c-Jun phosphorylation level incubated for 80 mins by Western blot analysis. The class given is cell-based. In outline:
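U2OS cells in six-well plates, media changed, then exposed to compound in 0.1% DMSO for 80 min. Sorbitol added to 0.2 M for 40 min. Lysates (35 μg protein) run on western blot against p-c-Jun (Ser63), with GAPDH as loading control. Bands quantified and EC50 taken from a sigmoidal dose–response fit with top fixed at 1 and bottom at 0.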
(In general: In western blotting, separated proteins are transferred to a membrane and probed.)

Broadly, the inhibition is the drop in the measured response relative to a control, in per cent. Take `C=CC(=O)N1CCC[C@@H](n2nc(-c3cn(-c4ccc(Br)cc4)nn3)c3c(N)ncnc32)C1`: in data set [1], the inhibition worked out at 65%. The Activity in data set [2] is above 70%. The term microsomal CLint denotes a measure of how fast metabolising enzymes remove a compound, apart from limits set by blood flow. One may read the Papp A→B as the apparent permeability from the apical to the basolateral side of a cell layer. What is called solubility (kinetic) is solubility judged after dilution from a stock solution rather than from solid. As to `C=CC(=O)N1CCC[C@@H](n2nc(-c3cn(-c4ccc(C(C)=O)cc4)nn3)c3c(N)ncnc32)C1`, the microsomal CLint at 1 h in data set [3] came to 154 µL/min/mg. For the same molecule, the Papp A→B in data set [4] was determined as 20 ×10⁻⁶ cm/s. In addition, in data set [5], the kinetic solubility amounted to 8 µM (≈ 3.66 µg/mL). Further, the Stability in data set [6] was 70%. In addition, the inhibition in data set [1] worked out at 65%. Regarding `C=CC(=O)Nc1cc(C(=O)NCc2cn(C3CCC3)nn2)cc(-c2n[nH]c3ccccc23)c1`, in data set [2], the Activity is above 70%. The term EC50 denotes the concentration that produces a half-maximal response. Take `C=CC(=O)N1CCC[C@@H](n2nc(-c3cn(-c4cc(Br)ccc4O)nn3)c3c(N)ncnc32)C1`: the EC50 in data set [7] is above 900 nM. Also, the inhibition in data set [1] stood at 65%. The Activity in data set [2] is above 70%. Consider `C=CC(=O)Nc1cc(C(=O)NCc2cn(-c3ccc(F)c(Cl)c3)nn2)cc(-c2n[nH]c3ccccc23)c1`, for which the Activity in data set [2] is above 70%. As to `C=CC(=O)N1CCC[C@@H](n2nc(-c3cn(CC(F)(F)c4ccc(Cl)cc4)nn3)c3c(N)ncnc32)C1`, the inhibition in data set [1] amounted to 65%. Also, the Activity in data set [2] is above 70%.

With `C=CC(=O)N1CCC[C@@H](n2nc(-c3cn(-c4ccc(Cl)cc4O)nn3)c3c(N)ncnc32)C1`, the inhibition in data set [1] came out at 65%. In addition, the Activity in data set [2] was above 70%. As to `C#CCNC(=O)c1cc(NC(=O)C=C)cc(-c2n[nH]c3ccccc23)c1`, the Activity in data set [2] worked out at 2%. Take `C#Cc1nn([C@@H]2CCCN(C(=O)C=C)C2)c2ncnc(N)c12`: the inhibition in data set [1] came out at 65%. In addition, the Activity in data set [2] was above 70%. With `C=CC(=O)N1CCC[C@@H](n2nc(-c3cn(CCc4ccccc4)nn3)c3c(N)ncnc32)C1`, the inhibition in data set [1] worked out at 65%. Besides, the Activity in data set [2] is above 70%.

Turning to `C=CC(=O)N1CCC[C@@H](n2nc(-c3cn(CC(F)(F)c4ccccc4)nn3)c3c(N)ncnc32)C1`, in data set [1], the inhibition was found to be 65%. Regarding `C=CC(=O)N1CCC[C@@H](n2nc(-c3cn(-c4ccc(OC)cc4)nn3)c3c(N)ncnc32)C1`, in data set [1], the inhibition was found to be 65%. Moreover, in data set [2], the Activity is above 70%. `C=CC(=O)Nc1cc(C(=O)NCc2cn([C@@H]3CCCC[C@H]3OC)nn2)cc(-c2n[nH]c3ccccc23)c1` (racemic): the Activity in data set [2] was above 70%.

On to `C=CC(=O)N1CCC[C@@H](n2nc(-c3cn(-c4ccc(CO)c(F)c4)nn3)c3c(N)ncnc32)C1`, for which the inhibition in data set [1] came out at 65%. Besides, in data set [2], the Activity was above 70%. In the same order, the values of `C=CC(=O)N1CCC[C@@H](n2nc(-c3cn(C[C@H](O)c4ccc(Br)cc4)nn3)c3c(N)ncnc32)C1` are 65% and above 70%. As for `C=CC(=O)Nc1cc(C(=O)NCc2cn(-c3ccccc3C)nn2)cc(-c2n[nH]c3ccccc23)c1`, the EC50 in data set [7] was below 3000 nM. Besides, the Activity in data set [2] is above 70%.

As to `C=CC(=O)N1CCC[C@@H](n2nc(-c3cn(-c4ccc(C(=O)OC)cc4)nn3)c3c(N)ncnc32)C1`, the inhibition in data set [1] worked out at 65%. In data set [2], the Activity was above 70%.
